Common to all, as to format: functional, cell-based
The subject of test [1] is L1210. Nature of the test: Concentration required to inhibit 50% growth of L1210 leukemia cells. As to conditions: Mus musculus.
The species entered for test [2] is Homo sapiens. Nature of the test: Concentration required to inhibit 50% growth of Human CEM T-lymphocytes cells. As to conditions: CCRF-CEM.
Test [3] concerns P388. Nature of the test: Inhibition of proliferation of murine P388 cells. Particulars: Mus musculus.
The species entered for test [4] is Homo sapiens. Nature of the test: Concentration required to inhibit 50% growth of human Molt 4/C8 T-lymphocyte cells. As to conditions: Molt4/C8.
Test [5] concerns Tumor Cell line. Nature of the test: Evaluation for cytotoxicity to human tumor cell lines. Summed up:
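Panel of about 55-60 human tumor lines (leukemia, melanoma, non-small cell lung, colon, CNS, ovarian, renal, prostate, breast) exposed to 10⁻⁸ to 10⁻⁴ M. Growth inhibition was read as intact-cell recovery relative to vehicle control after 48 h.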

pIC50: −log10 of the molar value.

Usually pIC50 stands for −log10 of the IC50, conventionally taken in molar units. Low values mean a large IC50, high ones a small IC50. Turning to `COc1ccc(/C=C/C(=O)c2ccc(OC(=O)/C=C/c3ccccc3)cc2)cc1`, the pIC50 is 4.40 in test [1], 4.97 in test [2], 4.99 in test [3] and 4.55 in test [4].

On to `O=C(/C=C/c1ccc([N+](=O)[O-])cc1)c1ccc(O)cc1`, for which the pIC50 was 5.14 in test [1], 5.65 in test [2], 4.88 in test [3] and 5.23 in test [4].

Turning to `COc1ccc(/C=C/C(=O)c2ccc(O)cc2)cc1`, the pIC50 was 4.49 in test [1], 5.23 in test [2], 5.06 in test [3] and 4.55 in test [4].

`O=C(/C=C/c1ccccc1Cl)c1ccc(O)cc1`: the pIC50 is 4.61 in test [1], 4.86 in test [2], 5.16 in test [3] and 4.74 in test [4].

On to `O=C(/C=C/c1ccc(O)cc1)c1ccc(Cl)c(Cl)c1`, for which the pIC50 was 4.47 in test [1], 4.70 in test [2], 5.07 in test [3] and 4.97 in test [4].

Consider `O=C(/C=C/c1ccc(Cl)cc1Cl)c1ccc(O)cc1`, for which the pIC50 in test [1] is 4.60; in test [2], 4.99; in test [3] it was 5.10; in test [4], 4.86.

In the case of `O=C(/C=C/c1ccc(/C=C/C(=O)c2ccc(O)cc2)cc1)c1ccc(O)cc1`, the pIC50 is 3.40 in test [1]; 4.10 in test [2]; 4.03 in test [5]; 6.25 in test [3]; 4.52 in test [4].

Regarding `CN(C)Cc1cc(C(=O)/C=C/c2cc(F)ccc2F)cc(CN(C)C)c1O`, the pIC50 was 4.80 in test [1], 5.54 in test [2], 5.05 in test [3] and 4.81 in test [4].

`CN(C)Cc1cc(/C=C/C(=O)c2ccc(Br)cc2)cc(CN(C)C)c1O`: the pIC50 in test [1] is 4.49; in test [2] it was 4.66; in test [3], 4.82; in test [4], 4.41.

On to `COc1ccc(/C=C/C(=O)c2cc(CN(C)C)c(O)c(CN(C)C)c2)cc1`, for which the pIC50 was 4.59 in test [1]; 4.83 in test [2]; 4.53 in test [5]; 4.36 in test [3]; 4.60 in test [4].

In the case of `CN(C)Cc1cc(C(=O)/C=C/c2ccccc2)cc(CN(C)C)c1O`, the pIC50 in test [1] is 4.75; in test [2], 4.71; in test [5] it was 4.66; in test [3], 4.53; in test [4] it was 4.68.

With `CN(C)Cc1cc(C(=O)/C=C/c2ccc(C(F)(F)F)cc2)cc(CN(C)C)c1O`, the pIC50 in test [1] is 5.09; in test [2] it was 5.81; in test [3], 5.44; in test [4], 5.08.

`O=C(/C=C/c1ccccc1)c1cc(CN2CCOCC2)c(O)c(CN2CCOCC2)c1`: the pIC50 was 4.80 in test [1]; 5.21 in test [2]; 4.84 in test [5]; 4.99 in test [3]; 4.76 in test [4].

As to `CN(C)Cc1cc(C(=O)/C=C/c2ccccc2Cl)cc(CN(C)C)c1O`, the pIC50 in test [1] is 5.16; in test [2] it was 5.09; in test [5] it was 5.02; in test [3], 4.88; in test [4], 5.15.

In turn, `CN(C)Cc1cc(C(=O)/C=C/c2ccc(/C=C/C(=O)c3cc(CN(C)C)c(O)c(CN(C)C)c3)cc2)cc(CN(C)C)c1O` showed a pIC50 in test [5] of 4.57.

Consider `CN(C)Cc1cc(C(=O)/C=C/c2ccc(F)cc2)cc(CN(C)C)c1O`, for which the negative-log IC50 (pIC50) is 4.77 in test [1]; 4.86 in test [2]; 4.70 in test [5]; 4.57 in test [3]; 4.76 in test [4].

For `CN(C)Cc1cc(C(=O)/C=C/c2ccc(Br)cc2)cc(CN(C)C)c1O`, the pIC50 in test [1] was 5.15; in test [2] it was 5.32; in test [5] it was 5.20; in test [3], 4.96; in test [4], 5.07.

As for `CN(C)Cc1cc(/C=C/C(=O)c2ccc(Cl)c(Cl)c2)cc(CN(C)C)c1O`, the pIC50 was 5.03 in test [1], 4.98 in test [2], 5.26 in test [3] and 4.91 in test [4].

Turning to `Cc1ccc(/C=C/C(=O)c2cc(CN(C)C)c(O)c(CN(C)C)c2)cc1`, the pIC50 in test [1] was 4.40; in test [2] it was 4.45; in test [5] it was 4.75; in test [3], 4.51; in test [4] it was 4.40.

As for `CN(C)Cc1cc(C(=O)/C=C/c2ccc(Cl)cc2Cl)cc(CN(C)C)c1O`, the negative logarithm of the IC50 (pIC50) in test [1] was 5.28; in test [2], 5.31; in test [5], 5.51; in test [3] it was 5.26; in test [4] it was 5.24.

As to `CN(C)Cc1cc(C(=O)/C=C/c2ccc(Cl)cc2)cc(CN(C)C)c1O`, the pIC50 in test [1] was 5.08; in test [2] it was 5.19; in test [5], 5.00; in test [3] it was 4.86; in test [4] it was 5.08.

As for `CN(C)Cc1cc(C(=O)/C=C/c2ccc(O)cc2)cc(CN(C)C)c1O`, the pIC50 in test [1] was 4.27; in test [2] it was 4.41; in test [5] it was 4.40; in test [3], under 4.30; in test [4], 4.35.

For `CN(C)Cc1cc(C(=O)/C=C/c2c(F)cccc2Cl)cc(CN(C)C)c1O`, the pIC50 is 5.08 in test [1], 5.11 in test [2], 5.04 in test [5] and 5.10 in test [4].

For the compound `CN(C)Cc1cc(C(=O)/C=C/c2ccc([N+](=O)[O-])cc2)cc(CN(C)C)c1O`, the pIC50 in test [1] is 5.06; in test [2] it was 5.76; in test [5] it was 5.05; in test [3], 4.75; in test [4], 5.32.

`CN(C)Cc1cc(C(=O)/C=C/c2ccc(Cl)c(Cl)c2)cc(CN(C)C)c1O`: the pIC50 is 5.60 in test [1]; 5.61 in test [2]; 5.63 in test [5]; 5.29 in test [3]; 5.16 in test [4].

Take `CN(C)Cc1cc(C(=O)/C=C/c2cccc(Cl)c2)cc(CN(C)C)c1O`: the pIC50 in test [1] was 5.22; in test [2] it was 5.57; in test [5] it was 5.33; in test [3] it was 5.06; in test [4] it was 5.24.

With `CN(C)Cc1cc(C(=O)/C=C/c2c(Cl)cccc2Cl)cc(CN(C)C)c1O`, the pIC50 is 5.42 in test [1]; 5.36 in test [2]; 5.23 in test [5]; 5.23 in test [3]; 5.27 in test [4].

Take `CN(C)Cc1cc(/C=C/C(=O)c2ccccc2)cc(CN(C)C)c1O`: the pIC50 in test [1] is 3.97; in test [2], 4.66; in test [3] it was under 4.30; in test [4], 4.01.

As to `O=C(/C=C/c1ccc(Br)cc1)c1ccc(O)cc1`, the pIC50 was 4.88 in test [1], 5.70 in test [2], 4.78 in test [3] and 5.22 in test [4].

With `O=C(/C=C/c1ccc(Cl)cc1)c1ccc(O)cc1`, the pIC50 in test [1] was 5.04; in test [2], 5.46; in test [3], 5.44; in test [4] it was 5.16.

With `O=C(/C=C/C=C/c1ccccc1)c1ccc(O)cc1`, the pIC50 in test [1] was 4.47; in test [2], 5.00; in test [3], 5.05; in test [4], 4.51.

As to `O=C(/C=C/c1cccc(Cl)c1)c1ccc(O)cc1`, the pIC50 in test [1] was 4.67; in test [2], 5.27; in test [3], 5.55; in test [4], 5.17.

As for `O=C(/C=C/c1ccc(Cl)c(Cl)c1)c1ccc(O)cc1`, the pIC50 in test [1] was 4.88; in test [2] it was 5.77; in test [3], 4.93; in test [4], 5.25.

On to `O=C(/C=C/c1cc(F)ccc1F)c1ccc(O)cc1`, for which the pIC50 in test [1] is 4.91; in test [2], 5.45; in test [3], 6.06; in test [4], 5.10.

`O=C(/C=C/c1ccccc1)Oc1ccc(C(=O)/C=C/c2ccc(Cl)cc2)cc1`: the pIC50 in test [1] is 3.58; in test [2], 4.34; in test [3] it was 5.42; in test [4], 3.66.

Consider `Cc1ccc(/C=C/C(=O)c2ccc(O)cc2)cc1`, for which the pIC50 in test [1] was 4.61; in test [2], 4.95; in test [3], 5.26; in test [4] it was 4.60.

Turning to `O=C(/C=C/c1c(Cl)cccc1Cl)c1ccc(O)cc1`, the pIC50 was 5.29 in test [1], 5.87 in test [2], 5.50 in test [3] and 5.29 in test [4].

`O=C(/C=C/c1ccc(C(F)(F)F)cc1)c1ccc(O)cc1`: the pIC50 is 4.89 in test [1], 5.73 in test [2], 5.60 in test [3] and 5.20 in test [4].

Consider `O=C(/C=C/c1ccccc1)Oc1ccc(C(=O)/C=C/c2ccccc2)cc1`, for which the pIC50 is 4.33 in test [1], 4.88 in test [2], 5.34 in test [3] and 4.41 in test [4].

For the compound `O=C(/C=C/c1ccc(F)cc1)c1ccc(O)cc1`, the pIC50 in test [1] is 4.80; in test [2], 5.48; in test [3] it was 5.07; in test [4], 4.79.

Compound `N[C@@H](Cc1ccc(N(CCCl)CCCl)cc1)C(=O)O` gave a pIC50 in test [5] of 4.58.

As for `O=C(/C=C/c1ccccc1)c1ccc(O)cc1` [4'-HYDROXYCHALCONE], the pIC50 in test [1] was 4.63; in test [2], 4.83; in test [3], 5.51; in test [4], 4.88.

As to `O=C(/C=C/c1ccc(O)cc1)c1ccccc1` [4-HYDROXYCHALCONE], the pIC50 was 4.42 in test [1], 5.03 in test [2], 4.84 in test [3] and 5.07 in test [4].

With `O=C(/C=C/c1ccccc1)c1ccccc1` [CHALCONE], the pIC50 in test [1] is 4.38; in test [2], 4.90; in test [5], 5.08; in test [3], 5.02; in test [4], 4.90.

The record behind these values is ChEMBL document CHEMBL1131501, “Cytotoxic activities of Mannich bases of chalcones and related compounds” (J Med Chem, 1998).
